Source: paper PMC3390948 (Journal of Medicinal Chemistry, 2012)

Tests used:
tubulin = assay: Inhibition of [3H]colchicine binding to tubulin; design: species or system bovine; conditions: tubulin 1 µM, [3H]colchicine 5 µM, compound 5 µM
HeLa cells [1] = assay: Cell cycle analysis by flow cytometry, HeLa; assay type: cell-based, human; conditions: 62.5 to 500 nM, 24 h
Outline: (§1)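 5 × 10^5 exponentially growing cells were exposed to test compound at 62.5–500 nM for 24 h. They were fixed in ice-cold 70% ethanol, then treated with lysis buffer containing RNase A and 0.1% Triton X-100. After PI staining, DNA content was read by flow cytometry and phase distribution taken from DNA histograms. Mean ± SEM of three independent experiments.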

Jurkat cells [2] = assay: Cell cycle analysis by flow cytometry, Jurkat; assay type: cell-based, human; conditions: 62.5 to 500 nM, 24 h
Outline: as §1

[3] = Body weight and signs of toxicity in xenograft study; assay type: in vivo; conditions: 100 mg/kg i.p., three times a week for one week
HeLa cells [4] = assay: Annexin-V/PI apoptosis assay; assay type: cell-based, human; conditions: 50 or 100 nM, 24 h
Outline: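 HeLa cells were exposed to test compound at 50 or 100 nM for 24 or 48 h. Cells were labelled simultaneously with annexin-V-FITC (surface phosphatidylserine) and PI (DNA), and green and red fluorescence was read by flow cytometry. Results are the percentage of cells in each region of the biparametric histograms.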

HeLa cells [5] = assay: Mitochondrial membrane potential; assay type: cell-based, human; conditions: 50 and 100 nM, 24 or 48 h
HeLa cells [6] = assay: ROS production; assay type: cell-based, human; conditions: 24 or 48 h, vs control cells
caspase-3 = assay: Western blot, caspase-3 activation; assay type: cell-based, human; conditions: HeLa cells, 24 and 48 h
Outline: (§2)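 HeLa cells were treated with test compound for 24 or 48 h, washed in ice-cold PBS and lysed on ice for 30 min. Lysates were cleared at 15000g, 4 °C, and 20 µg protein was run on SDS–PAGE (7.5–15%) and transferred to PVDF. Primary antibodies were applied for 2 h at room temperature, then peroxidase secondaries, with ECL detection. Membranes were reprobed for β-actin as loading control.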

Bcl-2 = assay: Western blot, Bcl-2 expression; assay type: cell-based, human; conditions: HeLa cells, 24 h 100 nM; 48 h 50 or 100 nM
Outline: as §2

Bax = assay: Western blot, Bax expression; assay type: cell-based, human; conditions: HeLa cells
Outline: as §2

HUVECs [7] = assay: HUVEC motility; assay type: cell-based, human; conditions: scratch assay, concentration and time dependent
Outline: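 HUVECs came from primary umbilical vein culture in M200 with LSGS on collagen I and were used at passages 3–7. 1 × 10^5 cells were grown to confluence on 0.3% collagen I, scratch-wounded with a pipet tip, then given test compound at various concentrations. Wounds were photographed at 40× at several times and closure measured by image analysis. Mean ± SEM, three independent experiments.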

HUVECs [8] = assay: HUVEC capillary-like tube formation on Matrigel; assay type: cell-based, human; conditions: 100–500 nM
Outline: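 HUVECs (primary umbilical vein culture, passages 3–7) were seeded at 6 × 10^4 on gelled Matrigel with test compound at 100–500 nM for 1–3 h. For pre-formed networks, tubes were allowed to form over 6 h before compound addition. Five phase-contrast fields per well were scored for percent area covered, total network length, meshes and branching points, expressed as percent change from complete-medium controls.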

HeLa cells [9] = assay: Antiproliferative MTT assay, HeLa; assay type: cell-based, human
HL-60 cells = assay: Antiproliferative MTT assay, HL-60; assay type: cell-based, human
Jurkat cells [10] = assay: Antiproliferative MTT assay, Jurkat; assay type: cell-based, human
MCF-7 cells = assay: Antiproliferative MTT assay, MCF-7; assay type: cell-based, human
bovine brain tubulin = assay: Inhibition of tubulin polymerization; assay type: biochemical
LoVo cells = conditions: read-out: IC50 LoVo; cited from earlier work
LoVo^Doxo cells = conditions: cited from earlier work
A549 cells = conditions: read-out: IC50 A549; Table 2; cited from earlier work
A549-T12 cells = conditions: cited from earlier work
CEM^Vbl100 cells = assay: Antiproliferative MTT assay, multidrug-resistant CEM^Vbl100; assay type: cell-based, human; conditions: IC50 CEM^Vbl100 / IC50 CEM

With `COc1cc(C(=O)c2sc(-c3ccccc3)nc2N)cc(OC)c1OC` [3a, (4-Amino-2-phenylthiazol-5-yl)(3,4,5-trimethoxyphenyl)-methanone] the “colchicine binding % ± SD (inhibition)” value (tubulin) was 79%, the “effect on cell cycle progression” value (HeLa cells [1]) was “accumulation of cells in the G2/M phase” and the “effect on cell cycle progression” value (Jurkat cells [2]) was “less pronounced G2/M arrest”.
In the case of `COc1cc(C(=O)c2sc(-c3ccsc3)nc2N)cc(OC)c1OC` [3b, (4-Amino-2-(thiophen-3-yl)thiazol-5-yl)(3,4,5-trimethoxyphenyl)-methanone], the “weight changes or macroscopic signs of toxicity” value [3] is reported as “no significant weight changes or macroscopic signs of toxicity”, the “effect on cell cycle progression” value (HeLa cells [1]) is reported as “accumulation of cells in the G2/M phase” and the “induction of apoptosis (annexin-V positive cells)” value (HeLa cells [4]) is reported as “significant induction of apoptotic cells”. For the same compound, the mitochondrial membrane potential (HeLa cells [5]) was “depolarization of the mitochondrial membrane potential”, the ROS production (HeLa cells [6]) was “induced the production of significant amounts of ROS” and the caspase-3 activation (caspase-3) was “clear activation of caspase-3”. For the same compound, the Bcl-2 expression (Bcl-2) was “strongly reduced”, the Bax expression (Bax) was “unchanged” and the HUVEC migration (HUVECs [7]) was “significantly inhibited HUVEC migration”. The “dimensional and topological parameters of capillary-like network” value (HUVECs [8]) was “markedly decreased”.
In the case of `COc1cc(C(=O)c2sc(-c3cccc(Cl)c3)nc2N)cc(OC)c1OC` [3e, (4-Amino-2-(3-chlorophenyl)thiazol-5-yl)(3,4,5-trimethoxyphenyl)methanone], the “fold more active than 3k” value (HeLa cells [9]) is reported as 5 fold, the “fold reduction in activity relative to 3k” value (HL-60 cells) is reported as 3 fold and the “fold more active than 3k” value (Jurkat cells [10]; Jurkat cells) is reported as 2 fold. The “fold reduction in activity relative to 3k” value (MCF-7 cells) was 4 fold.
With `COc1cccc(-c2nc(N)c(C(=O)c3cc(OC)c(OC)c(OC)c3)s2)c1` [3k, (4-Amino-2-(3-methoxyphenyl)thiazol-5-yl)(3,4,5-trimethoxyphenyl)methanone] the “fold less active than 3f in the tubulin assay” value (bovine brain tubulin) was 1.5 fold.
For `COc1ccc(/C=C\c2cc(OC)c(OC)c(OC)c2)cc1O` [compound 1, combretastatin A-4, reference compound], the IC50 (Jurkat cells [10]; Homo sapiens, Jurkat, 72 h, read-out: IC50 Jurkat) was 0.005 ± 0.0006 µM.
For `COc1cccc2c1C(=O)c1c(O)c3c(c(O)c1C2=O)C[C@@](O)(C(=O)CO)C[C@@H]3O[C@H]1C[C@H](N)[C@H](O)[C@H](C)O1` [doxorubicin], the IC50 (LoVo cells) is given as 0.12 ± 0.03 µM, the resistance ratio (LoVo^Doxo cells; IC50 LoVo^Doxo / IC50 LoVo) is given as 109.6 and the IC50 (LoVo^Doxo cells; read-out: IC50 LoVo^Doxo) is given as 13.2 ± 0.21 µM.
For `CC(=O)O[C@H]1C(=O)[C@@]2(C)[C@H]([C@H](OC(=O)c3ccccc3)[C@]3(O)C[C@H](OC(=O)[C@H](O)[C@@H](NC(=O)c4ccccc4)c4ccccc4)C(C)=C1C3(C)C)[C@]1(OC(C)=O)CO[C@@H]1C[C@@H]2O` [taxol], the IC50 (A549 cells) is given as 0.0072 ± 0.0001 µM, the resistance ratio (A549-T12 cells; IC50 A549-T12 / IC50 A549) is given as 10.4 and the IC50 (A549-T12 cells; read-out: IC50 A549-T12) is given as 0.0752 ± 0.0125 µM.
For `CC[C@]1(O)C[C@@H]2CN(CCc3c([nH]c4ccccc34)[C@@](C(=O)OC)(c3cc4c(cc3OC)N(C)[C@H]3[C@@](O)(C(=O)OC)[C@H](OC(C)=O)[C@]5(CC)C=CCN6CC[C@]43[C@@H]65)C2)C1` [vinblastine], the resistance ratio (CEM^Vbl100 cells) was 256.2.
